FGF22 binding – shifts melting point of recombinant human FGF22; activity (Tm shift, normalised), % at 9.99 µM; recombinant FGF22 thermal shift, SYPRO orange fluorescence; percent of sucrose octasulfate shift, DMSO zero; Q9HCT0; AID 651658; 340,000 tested, 1.5% active;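 active means mean Tm shift, scaled 0 neutral to 100 positive control, at about 1.3% or above, every replicate too, limit read from the data; inconclusive means no clear call, values can overlap the other calls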
MT1-MMP act inh – inhibitors of human MT1-MMP activation; HT1080 RFP-PRO-GFP cells, GFP/RFP ratio fluorescence, overnight; percent of plate control window, DMSO zero; GFP/RFP ratio change, % at 20 µM; 360,000 tested, 0.061% active;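 active means GFP/RFP ratio change of at least 30% with cell ATP level not reduced by more than half and red fluorescence within 50% of control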
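Assay system: HT1080 cells carrying an RFP-PRO-GFP reporter | Dosing: Single dose of 20 µM compound, 1% DMSO final | Incubation: Cells overnight before dosing, compound overnight, 37 °C, 5% CO2 | Evaluation: GFP/RFP fluorescence ratio | Control set: DMSO and RFP-L50D-GFP cell wells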
ABCB6 inh 2 – inhibitors of human ABC transporter ABCB6; Q9NP58; K562-ABCB6 porphyrin accumulation, flow cytometry, 1 h; active compounds read low; fluorescence ratio to DMSO, % at 10 µM; 360,000 tested, 0.19% active;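 active means fluorescence ratio to DMSO below 75%, the collection mean minus 3 SD; inconclusive means too few cells collected in the well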;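 further: signal is porphyrin accumulated inside mitochondria; lower ratio means ABCB6 inhibition with less porphyrin fluorescence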
VLA-4 inh – inhibition in a human VLA-4 binding assay. P13612. VLA-4 expressing cells, ligand binding flow cytometry. inhibition, % (about 7 µM as worked out from the volumes in the protocol). 330,000 tested, 0.2% active. AID 2557; in the data active means inhibition above about 50%
Target sequence (P13612 whole entry, looked up): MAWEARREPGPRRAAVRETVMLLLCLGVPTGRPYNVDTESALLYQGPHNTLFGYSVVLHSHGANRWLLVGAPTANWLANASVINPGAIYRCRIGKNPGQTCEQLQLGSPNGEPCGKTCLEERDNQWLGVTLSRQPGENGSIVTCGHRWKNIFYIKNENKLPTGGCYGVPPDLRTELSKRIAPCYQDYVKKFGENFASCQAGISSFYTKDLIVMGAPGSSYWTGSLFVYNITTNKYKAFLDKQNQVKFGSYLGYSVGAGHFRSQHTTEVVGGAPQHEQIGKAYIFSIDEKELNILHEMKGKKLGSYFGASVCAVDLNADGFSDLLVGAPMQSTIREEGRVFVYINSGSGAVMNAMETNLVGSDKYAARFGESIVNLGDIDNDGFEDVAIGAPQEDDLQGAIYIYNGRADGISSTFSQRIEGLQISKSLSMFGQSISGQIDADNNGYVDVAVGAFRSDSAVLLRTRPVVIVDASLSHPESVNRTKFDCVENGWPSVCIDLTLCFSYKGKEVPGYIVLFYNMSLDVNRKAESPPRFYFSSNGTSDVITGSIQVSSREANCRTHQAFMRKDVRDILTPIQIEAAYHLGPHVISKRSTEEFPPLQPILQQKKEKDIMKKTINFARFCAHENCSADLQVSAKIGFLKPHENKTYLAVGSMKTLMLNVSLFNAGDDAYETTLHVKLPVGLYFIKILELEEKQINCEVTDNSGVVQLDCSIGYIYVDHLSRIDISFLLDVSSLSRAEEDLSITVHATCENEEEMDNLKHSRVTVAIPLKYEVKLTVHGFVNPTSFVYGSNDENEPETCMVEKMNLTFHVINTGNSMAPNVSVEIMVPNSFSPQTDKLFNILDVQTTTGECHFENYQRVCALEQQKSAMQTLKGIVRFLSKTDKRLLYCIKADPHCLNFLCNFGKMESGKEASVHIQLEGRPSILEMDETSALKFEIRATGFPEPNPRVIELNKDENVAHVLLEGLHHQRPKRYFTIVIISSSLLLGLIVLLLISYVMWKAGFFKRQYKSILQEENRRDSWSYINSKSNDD
DAGLB inh – diacylglycerol lipase beta (human) inhibition. Q8NCG7. HEK293T DAGLB membrane lysate, EnzChek fluorogenic substrate. 340,000 tested, 0.059% active. inhibition, % at 5.17 µM; in the data active means inhibition above about 34%
Granule exo inh – lytic granule exocytosis inhibition | TALL-104 LAMP-1 surface exposure, flow cytometry; cells stimulated with thapsigargin and PMA | 360,000 tested, 0.66% active | inhibition, % at 10 µM;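 active means inhibition above about 55%, limit read from the data; inconclusive means no clear call, values can overlap the other calls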
VLA-4 mod pick – confirmation of allosteric modulators of human VLA-4 integrin. AID 2813. 1,300 tested, 2% active. inhibition, % at 6.7 µM. shares compounds with VLA-4 inh. U937 cells, HUTS-21 LIBS mAb binding, flow cytometry; LDV ligand present at threefold Kd; in the data active means inhibition above about 40%
Numbers stand for hits; ! = a repeat was not active. The list is not random: actives were taken first. Their share in the collection is about 2%.

Cc1ccc(N(CC2=NCCN2)c2cccc(O)c2)cc1 was read as FGF22 binding inactive, MT1-MMP act inh inactive, ABCB6 inh 2 inactive, VLA-4 inh 55!, DAGLB inh inactive, Granule exo inh inactive and VLA-4 mod pick inactive.
C/C=C/c1ccc([C@H]2[C@@H](CO)N(C(C)=O)C23CN(C(=O)c2ccccc2)C3)cc1 was read as FGF22 binding inactive.
`O=C1c2c(O)cc(O)cc2O[C@H](c2ccc(O)c(O)c2)[C@H]1O` gave FGF22 binding inactive, MT1-MMP act inh inactive, ABCB6 inh 2 inactive, VLA-4 inh inactive, DAGLB inh inactive and Granule exo inh inactive.
Cc1ccc(N2C(=O)CC(Sc3nccc(C)n3)C2=O)cc1 (stereo not given) was read as FGF22 binding inactive, MT1-MMP act inh inactive, ABCB6 inh 2 inactive, VLA-4 inh inactive, DAGLB inh inactive and Granule exo inh inactive.
`CCc1cccc(CC)c1NC(=O)c1cccc(NC(=O)c2ccccc2)c1` gave MT1-MMP act inh inactive, ABCB6 inh 2 inactive, VLA-4 inh inactive, DAGLB inh inactive and Granule exo inh inactive.
For COc1cccc(-c2sc3ccc(OC)cc3c2-c2ccc(O)cc2)c1 the results were FGF22 binding inactive, MT1-MMP act inh inactive, ABCB6 inh 2 inactive, VLA-4 inh inactive, DAGLB inh inactive and Granule exo inh inactive.
O=C(Nc1ccc([N+](=O)[O-])cc1)c1ccccc1F was read as FGF22 binding inactive, MT1-MMP act inh inactive, ABCB6 inh 2 inactive, VLA-4 inh inactive, DAGLB inh inactive and Granule exo inh inactive.
Screening Cc1noc(C)c1NC(=O)Nc1ccc2c(c1)C(=O)N([C@@H](C)CO)C[C@@H](C)[C@@H](CN(C)C(=O)NC1CCCCC1)OCCCC[C@@H](C)O2 returned FGF22 binding inactive.
`COc1cc(Cl)cc(/C=C/c2ccc3ccccc3n2)c1OC(C)=O` gave MT1-MMP act inh inactive, ABCB6 inh 2 inactive, VLA-4 inh inactive, DAGLB inh inactive, Granule exo inh inactive and VLA-4 mod pick inactive.
For CCOc1ccccc1C1CC(=O)Nc2cc(OC)c(OC)cc21 (stereo not given) the results were FGF22 binding inactive, MT1-MMP act inh inactive, ABCB6 inh 2 inactive, VLA-4 inh inactive, DAGLB inh inactive and Granule exo inh inactive.
CC(=O)c1ccccc1NS(=O)(=O)c1ccc2c(c1)CC(=O)N2 was read as FGF22 binding inactive, MT1-MMP act inh inactive, ABCB6 inh 2 inactive, VLA-4 inh inactive, DAGLB inh inactive, Granule exo inh inactive and VLA-4 mod pick inactive.
Screening CCSC1=NC(C)(C)C=C(/C=C/c2ccc(Cl)cc2Cl)N1 returned MT1-MMP act inh inactive, ABCB6 inh 2 inactive, VLA-4 inh inactive, DAGLB inh inactive and Granule exo inh inactive.
`CCCCOc1ncnc2c1[nH]c1ccc(C)cc12` gave FGF22 binding inactive, MT1-MMP act inh inactive, ABCB6 inh 2 inactive, VLA-4 inh inactive, Granule exo inh inactive and VLA-4 mod pick inactive.
For O=C(NCCc1nc2ccccc2[nH]1)/C(=C/c1ccco1)NC(=O)c1ccc(Br)o1 the results were FGF22 binding inactive, MT1-MMP act inh inactive, ABCB6 inh 2 inactive, VLA-4 inh inactive, DAGLB inh inactive, Granule exo inh inconclusive and VLA-4 mod pick inactive.
CCOC(=O)NC(=O)/C(C#N)=C/c1ccc(N(C)C)cc1 was read as MT1-MMP act inh inactive, ABCB6 inh 2 inactive, VLA-4 inh inactive, Granule exo inh inactive and VLA-4 mod pick inactive.
O=C(c1cc(-c2ccccc2)nc2ccccc12)N1CCN(c2ccccn2)CC1 was read as MT1-MMP act inh inactive, ABCB6 inh 2 inactive, VLA-4 inh inactive, DAGLB inh inactive and Granule exo inh inactive.
`O=C(C1CCCC1)N1C[C@H]2[C@@H](c3ccccc31)[C@H](CO)N2C(=O)c1ccccc1F` gave FGF22 binding inactive.
For COc1cc2c(c(OC)c1)C(c1cccc(OC)c1OC)CC(=O)N2 (stereo not given) the results were FGF22 binding inactive, MT1-MMP act inh inactive, ABCB6 inh 2 inactive, VLA-4 inh inactive, DAGLB inh inactive, Granule exo inh inactive and VLA-4 mod pick inactive.
For CC(C)(C)c1ccc(C(=O)c2c[nH]c(C(=O)NCCCN3CCOCC3)c2)cc1 the results were MT1-MMP act inh inactive, ABCB6 inh 2 inactive, VLA-4 inh inactive, DAGLB inh inactive and Granule exo inh inactive.
Screening CNc1ccccc1C(C)(C)c1cc(-c2cccc([N+](=O)[O-])c2)no1 returned FGF22 binding inactive, MT1-MMP act inh inactive, ABCB6 inh 2 inactive, VLA-4 inh inactive, DAGLB inh inactive and Granule exo inh inactive.
Screening Cn1c(NC(=S)Nc2ccccc2)nc2ccccc21 returned MT1-MMP act inh inactive, ABCB6 inh 2 inactive, VLA-4 inh inactive, DAGLB inh inactive, Granule exo inh inactive and VLA-4 mod pick inactive.
Screening C[C@@H]1CCCCO[C@H](CN(C)Cc2ccncc2)[C@@H](C)CN([C@H](C)CO)C(=O)c2cc(NC(=O)NC3CCCCC3)ccc2O1 returned FGF22 binding inactive.
`C[C@H](CO)N1C[C@H](C)[C@H](CN(C)Cc2ccc(C(F)(F)F)cc2)Oc2ccc(NC(=O)CCCN(C)C)cc2C1=O` gave FGF22 binding inactive.
Screening Oc1ccc(NC(=S)Nc2ccccc2)cc1 returned FGF22 binding inactive, MT1-MMP act inh inactive, ABCB6 inh 2 inactive, VLA-4 inh inactive, DAGLB inh inactive, Granule exo inh inactive and VLA-4 mod pick inactive.
Screening CCN(CC)c1ccc(/C=C(\C#N)C(N)=S)cc1 returned FGF22 binding inactive, MT1-MMP act inh inactive, ABCB6 inh 2 inactive, VLA-4 inh inactive, DAGLB inh inactive and Granule exo inh inactive.
Screening Cc1oc(-c2cccc(Cl)c2)nc1CS(=O)(=O)CC(=O)NC1CC1 returned FGF22 binding inactive, MT1-MMP act inh inactive, ABCB6 inh 2 inactive, VLA-4 inh inactive, DAGLB inh inactive and Granule exo inh inactive.
Screening Cc1ccc(S[C@]2(C(=O)NCc3ccccc3)CC(=O)N(C3CCCCC3)[C@@H]2c2ccc(CO)cc2I)cc1 returned FGF22 binding inactive.
`COc1ccc(-c2cc(C)no2)cc1S(=O)(=O)N(C)Cc1ccco1` gave FGF22 binding inactive, MT1-MMP act inh inactive, ABCB6 inh 2 inactive, VLA-4 inh inactive, DAGLB inh inactive and Granule exo inh inactive.
